≈ marks a conversion by molar mass, not a printed value.
Key:
MCF7 = assay: Cytotoxicity against human MCF7 cells after 7 days; assay type: functional; settings: for EC50: Homo sapiens, MCF7, 168 h, read-out: ED50 (the source's name)
Method in brief: (§1)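 Human solid tumor cell lines A-549 (lung carcinoma), MCF-7 (breast carcinoma) and HT-29 (colon adenocarcinoma) tested in seven-day cytotoxicity assays run at a cancer center cell culture laboratory, with adriamycin as positive control.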

A549 = assay: Cytotoxicity against human A549 cells after 7 days; assay type: functional; settings: for EC50: Homo sapiens, A549, 168 h, read-out: ED50 (the source's name); method in brief: as §1
HT-29 = assay: Cytotoxicity against human HT-29 cells after 7 days; assay type: functional; settings: for EC50: Homo sapiens, HT-29, 168 h, read-out: ED50 (the source's name); method in brief: as §1
[1] = Toxicity against brine shrimp larvae; assay type: organism-based; settings: artemia, in vivo

Compound	EC50 (MCF7) [µg/mL]	EC50 (A549) [µg/mL]	ED50 (HT-29)	LC50 [1] [µg/mL]	ED50 (MCF7)	ED50 (A549)	EC50 (HT-29) [µg/mL]
CCCCCCCCCCCCCC[C@@H](O)[C@H](O)CC[C@H](O)[C@@H]1CC[C@@H](CCCCC[C@@H](O)CC2=C[C@H](C)OC2=O)O1 [GIGANTETROCIN A]	0.63 (≈ 1.06 µM)	0.25 (≈ 0.419 µM)	4.1 ×10⁻⁵ ug/ml	1.4 (≈ 2.35 µM)			
CCCCCCCCCCCCCC[C@@H](O)[C@H]1CC[C@H]([C@H](O)CCCCC(O)CCCCC[C@@H](O)CC2=C[C@H](C)OC2=O)O1 (some centres undefined) [XYLOMATICIN]				0.11 (≈ 0.176 µM)	1.47 ×10⁻⁶ ug/ml	1.54 ×10⁻⁴ ug/ml	0.304 (≈ 0.486 µM)
CCCCCCCCCCCCCCC(O)C(O)CC[C@H](O)[C@H]1CC[C@H](CCCCC[C@@H](O)CC2=C[C@H](C)OC2=O)O1 (some centres undefined) [GIGANTETRONENIN]	0.603 (≈ 1.01 µM)	0.0047 (≈ 0.00787 µM)					0.0537 (≈ 0.09 µM)
CCCCCCCCCCCCCC[C@@H](O)[C@H]1CC[C@H]([C@H](O)CCCCCCC(O)CCC[C@@H](O)CC2=C[C@H](C)OC2=O)O1 (some centres undefined) [XYLOPIACIN]				0.49 (≈ 0.784 µM)	1.39 ×10⁻⁷ ug/ml	1.36 ×10⁻⁶ ug/ml	0.111 (≈ 0.178 µM)
CCCCCCCCCCCC[C@H](O)[C@@H]1CC[C@@H]([C@@H](O)CCCCCCC(O)CCCCC[C@@H](O)CC2=C[C@H](C)OC2=O)O1 (some centres undefined) [ANNOMONTACIN]	0.165 (≈ 0.264 µM)	0.00772 (≈ 0.0124 µM)					0.00258 (≈ 0.00413 µM)
COc1cccc2c1C(=O)c1c(O)c3c(c(O)c1C2=O)C[C@@](O)(C(=O)CO)C[C@@H]3O[C@H]1C[C@H](N)[C@H](O)[C@H](C)O1 [DOXORUBICIN]	0.0228 (≈ 0.0419 µM)	0.0011 (≈ 0.00202 µM)					0.00279 (≈ 0.00513 µM)
CCCCCCCCCCCC[C@@H](O)[C@H]1CC[C@H]([C@H](O)CCCC[C@H](O)CCCCC[C@@H](O)CC2=CC(C)OC2=O)O1 (some centres undefined) [ANNONACIN]	0.0024 (≈ 0.00402 µM)		<1 ×10⁻⁷ ug/ml	0.23 (≈ 0.385 µM)		<1 ×10⁻⁷ ug/ml	
CCCCCCCCCCCC[C@@H](O)[C@H]1CC[C@H]([C@H](O)CCCCCCC(O)CCC[C@@H](O)CC2=C[C@H](C)OC2=O)O1 (some centres undefined) [XYLOPIANIN]	18.5 (≈ 30.9 µM)	0.0426 (≈ 0.0714 µM)		0.33 (≈ 0.553 µM)			6.63 (≈ 11.1 µM)
